From PubChem BioAssay
A selection: hits, their analogues and other compounds. The true share with any hit is near 4.5%.
MrgX1 allo act – positive allosteric modulators of MrgX1, primary screen, HEK293 cells, Fluo-4 calcium flux. FDSS; hits give high values. hit rate 0.63% among 310,000. B-score at 10 µM;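 active means plate-corrected calcium response at least 3 library SD above typical, normal starting fluorescence, not activating the receptor alone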;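 further: compound read alongside a low EC10 to EC30 dose of BAM8-22 agonist; peak minus trough fluorescence over baseline measured at the second addition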
MrgX1 antag – antagonists of human MrgX1 receptor, primary screen, HEK293 cells, Fluo-4 calcium flux. Mas-related G-protein coupled receptor member X1 (Homo sapiens), Q96LB2. BAM8-22 antagonism; hits give low values. B-score at 10 µM. hit rate 1.3% among 310,000;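 active means calcium-response B-score plate-corrected more than 3 library SD below zero, starting fluorescence within 5 deviations, no agonist response on first addition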;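 further: peak minus trough fluorescence over baseline after final BAM8-22 challenge near maximal dose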
RGS4 inh – RGS4 inhibitors, primary screen, cell-based, HEK293 M3R inducible RGS4, calcium flux; Fluo-4 calcium flux; hits give high values; triggered by carbachol at its EC20; B-score at 10 µM; Regulator of G-protein signaling 4 (Homo sapiens), P49798; hit rate 0.45% among 310,000;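 active means B-score, a plate-corrected calcium signal, over three deviations above library mean, with baseline fluorescence within five deviations of library mean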;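 further: RGS4 expression induced by doxycycline in cells with stable M3 receptor; B-score is computed from the integrated fluorescence ratio over baseline after carbachol; higher B-score means a larger calcium signal and so more RGS4 inhibition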
Target sequence (P49798 whole entry, looked up): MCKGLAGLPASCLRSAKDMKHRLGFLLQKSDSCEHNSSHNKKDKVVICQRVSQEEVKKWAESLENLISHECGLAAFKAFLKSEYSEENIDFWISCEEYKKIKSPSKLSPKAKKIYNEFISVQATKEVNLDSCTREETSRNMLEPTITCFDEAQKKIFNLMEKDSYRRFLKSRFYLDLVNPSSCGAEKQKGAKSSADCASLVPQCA
PHOSPHO1 inh – PubChem AID 1565; Phosphoethanolamine/phosphocholine phosphatase (Homo sapiens), Q8TCT1; inhibition, % at 13.3 µM; hit rate 1.1% among 290,000; recombinant PHOSPHO1, absorbance phosphatase assay; in the data active means inhibition above about 60%
Target sequence (Q8TCT1 whole entry, looked up): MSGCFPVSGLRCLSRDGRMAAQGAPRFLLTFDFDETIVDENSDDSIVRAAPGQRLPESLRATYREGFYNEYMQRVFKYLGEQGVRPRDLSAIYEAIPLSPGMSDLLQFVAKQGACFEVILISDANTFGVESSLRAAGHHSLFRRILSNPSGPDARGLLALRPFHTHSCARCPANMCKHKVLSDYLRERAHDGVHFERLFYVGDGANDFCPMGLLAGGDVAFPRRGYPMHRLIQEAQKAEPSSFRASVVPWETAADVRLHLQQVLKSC
RGS4 pot – RGS4 potentiators or activators, primary screen, cell-based, HEK293 M3R inducible RGS4, calcium flux | B-score at 10 µM | hit rate 0.92% among 310,000 | carbachol calcium flux Fluo4; hits give low values | AID 463111, 2010;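 active means B-score of the integrated calcium signal more than 4 SD below the library mean, with starting fluorescence not abnormally high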;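 further: negative B-score means reduced calcium response which marks RGS4 activation or potentiation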
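Material: M3R-expressing HEK293 line, RGS4 induced by doxycycline | Schedule: Overnight RGS4 induction, 30 min dye load 37 °C, 20 min compound RT | Measured by: Fluo4 fluorescence kinetic imaging of calcium | Read-out: Integrated calcium ratio converted to B score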
MrgX1 ag – agonists of human MrgX1 receptor, primary screen, HEK293 cells, Fluo-4 calcium flux. AID 588627, 2011. Fluo-4 calcium fluorescence, agonist mode; hits give high values. hit rate 0.44% among 310,000. B-score at 10 µM. Mas-related G-protein coupled receptor member X1 (Homo sapiens), Q96LB2;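 active means calcium response B-score plate-corrected fluorescence ratio at least 3 library SD, with starting fluorescence B-score inside 5 SD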
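Material – MrgX1-expressing HEK293 cells · Input – 15,000 cells seeded per well · Dosing – compound as first of three additions · Times – overnight seeding, then 1 h dark dye loading · Measured by – kinetic Fluo-4 NW fluorescence of intracellular calcium · Read-out – B-scored fluorescence response ratio · Benchmarks – positive and negative control wells on each plate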
Starred values were filed as active, the others as inactive; i = inactive; . = no result shown.

SMILES	MrgX1 allo act	MrgX1 antag	RGS4 inh	PHOSPHO1 inh	RGS4 pot	MrgX1 ag
CC1CCC(C(C)C)C(OC(=O)Cn2c(COc3ccccc3)[n+](C)c3ccccc32)C1 (stereo unspecified)	i	-14*	i	8	-8*	i
C=CCn1c(O)c(C(C)=Nc2ccc(C(=O)O)cc2)c(=O)[nH]c1=O	i	i	i	20	i	i
Cn1cccc1/C=C1\C(=O)NC(=O)N(Cc2ccco2)C1=O	.	.	i	6	i	.
COc1ccc(OC)c(N2C(=O)/C(=C/c3ccco3)C(=O)NC2=S)c1	i	i	i	-11	i	i
O=c1[nH]c(=S)n(Cc2ccco2)c(O)c1C=NCc1cccs1	i	i	i	95*	i	i
O=c1[nH]c(O)c(/C=C2/C=CC(c3cc(Cl)ccc3Cl)=N2)c(=O)[nH]1	i	-7*	i	19	i	i
Cc1ccccc1-[n+]1c(-c2ccccc2)cc(-c2ccccc2)cc1-c1ccccc1	i	-7.3*	i	.	-8.9*	i
C[N+]1=C(/C=C/Nc2ccccc2)C(C)(C)c2ccccc21	i	-4.9*	i	-18	i	i
Cc1cc(OC(=O)c2cccs2)c2c3c(c(=O)oc2c1)CCCC3	i	i	i	-9	-7.3*	i
Clc1ccc(C(c2ccc(Cl)cc2)n2cc[n+](CC(OCc3ccc(Cl)cc3Cl)c3ccc(Cl)cc3Cl)c2)cc1 (stereo unspecified)	i	i	.	.	.	i
Clc1ccc2c(c1)C(OC1CN3CCC1CC3)c1ccccc1CS2 (stereo unspecified)	i	i	i	-12	-8.6*	i
COC(=O)CC(NC(=S)N1CC2C[C@@H](C1)Cn1c2cccc1=O)C(=O)OC (stereo partly specified)	i	i	i	.	i	i
Oc1ccc(C(=C(Cl)Cl)c2ccc(O)cc2)cc1	i	i	i	16	i	i
CN(c1ccc(OCC(=O)N2CCN(C/C=C/c3ccccc3)CC2)cc1)S(=O)(=O)c1cccs1	i	i	i	-19	i	i
CCN1C(=O)/C(=C\c2ccc([N+](=O)[O-])s2)C(=O)NC1=S	.	.	.	28	.	.
O=C(Nc1ccc(Cl)cc1)O/N=C(\c1ccccc1)c1ccccn1	i	i	i	6	i	i
CN1CCN(c2cccc3c2C(=O)c2ccccc2C3=O)CC1	.	.	i	-12	i	.
CC[N+](C)(CC)CCCOC(=O)C(O)(c1ccccc1)C1CCCCC1 (stereo unspecified)	i	i	i	0	-7.1*	i
COc1cccc(OCC(=O)N2CCN(C)CC2)c1	i	i	i	-3	i	i
CN1C(=O)C(=Cc2coc3ccccc3c2=O)C(=O)N(C)C1=O	i	i	i	28	i	i
CN1CCN(c2ccc(N)cc2Cl)CC1	i	-5.3*	i	35	i	i
CCCNC(=O)N1[C@H]2CC[C@@H]1C(C(=O)OC)=C(c1cccc(OC)c1OC)C2	i	i	i	.	i	i
CC1(C)C[C@H]2C=C(C=O)[C@]3(C=O)C[C@]3(C)[C@H]2C1	i	i	i	-7	i	32*
CCOC(C(=O)OCCC[N+](C)(CC)CC)(c1ccccc1)c1ccccc1	i	i	i	16	-8.7*	i
COc1ccc(-[n+]2c(-c3ccccc3)cc(-c3ccc(C)cc3)cc2-c2ccccc2)cc1	14*	-6.7*	i	51	-7.5*	i
SMILES	MrgX1 allo act	MrgX1 antag	RGS4 inh	PHOSPHO1 inh	RGS4 pot	MrgX1 ag
COc1ccc(C(O)P(=O)(OC(C)C)OC(C)C)cc1 (stereo unspecified)	i	i	i	24	i	i
CCc1ccc(N2C(=O)NC(=O)C(Cc3ccc(OC)cc3OC)C2=O)cc1 (stereo unspecified)	i	i	i	95*	i	i
O=C(O)CCC(=O)NCCC1=c2ccccc2=N/C1=C\c1c(O)n(Cc2ccc(F)cc2)c(=S)[nH]c1=O	i	i	i	97*	i	i
CCCOC(=O)c1ccc(-[n+]2c(-c3ccccc3)cc(-c3ccccc3)cc2-c2ccccc2)cc1	i	i	i	.	-7.2*	34*
O=C1C2(c3ccccc3)CN3CN(C2)CC1(c1ccccc1)C3	i	i	i	-2	i	i
Cc1c(C(=O)N2CCC3(CC2)OCCO3)oc2ccc(S(=O)(=O)N3CCCCC3)cc12	i	-5.3*	i	-5	i	i
O=C1NC(=O)C(=Cc2ccc(OCCOc3ccc([N+](=O)[O-])cc3)cc2)C(=O)N1	i	-4.8*	i	12	i	i
CN1C(=O)CN=C(c2ccccc2)c2cc([N+](=O)[O-])ccc21	.	.	.	48	.	.
O=[N+]([O-])c1ccc(N2CCCC2)c2ncccc12	i	i	i	0	i	i
O=C(NCCO)c1nsnc1NCCCl	i	i	i	-3	i	i
CCN1CCN(CC(c2ccccc2)c2ccccc2)CC1	i	i	i	46	-7*	i
O=C(c1ccccc1)C(CN1CCCC1)c1ccccc1 (stereo unspecified)	i	i	i	7	-8.4*	i
COC(=O)C1=C(c2cc3ccccc3o2)C[C@@H]2CC[C@H]1N2C(=O)NCc1ccccc1	i	i	i	.	i	i
O=C(COc1ccc(Cl)cc1)N(c1ccccc1Cl)C1CN2CCC1CC2 (stereo unspecified)	i	i	i	56	i	i
COc1cc(N2CCOCC2)ccc1/C=C1\C(=O)NC(=O)N(Cc2ccc3c(c2)OCO3)C1=O	12*	i	i	-17	i	i
N#CCCn1cc(C(=O)Nc2ccccc2Cl)c(-c2ccc(F)cc2)n1	i	i	i	-92	i	i
O=C1NC(=O)C(=Cc2cccc(OCCOc3ccccc3)c2)C(=O)N1	i	i	i	29	i	i
O=c1[nH]c(O)c(N=Nc2ccc(SC(F)F)cc2)c(=O)[nH]1	13*	i	i	52	i	i
